A word on the solubility: it is how much of the substance goes into solution per volume. Low values mean little dissolved substance, high ones much dissolved substance. The term Tmax denotes the time from dosing to the highest level. The term Cmax denotes the highest concentration seen after dosing. What is called AUC is the area under the concentration-time curve, a measure of exposure. Read a high AUC as more exposure.

Data set [1] is described as follows: Solubility of the compound in phosphate buffered saline. The data set is classed as physicochemical. The method, boiled down:
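Solubility measured in PBS buffer, reported in µg/mL.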

Data set [2] in a line: Tmax in rat at 100 mg/kg, sc. The data set is classed as ADME, organism-based. Further details: dose 100 mg/kg, route subcutaneous. The settings on record: in vivo.
Data set [3] can be described thus: Cmax in rat at 100 mg/kg, sc. The data set is classed as ADME, organism-based. The arrangement: dose 100 mg/kg, route subcutaneous. The conditions noted are these: in vivo.
Data set [4] relates to Rattus norvegicus. Nature of the data set: AUC (0 to 24 hrs) in rat at 100 mg/kg, sc. The class given is ADME, organism-based, Plasma. Further details: time < 24 hr, dose 100 mg/kg, route subcutaneous. The settings on record: in vivo.
Data set [5] concerns Rattus norvegicus. Nature of the data set: AUC (0 to 24 hrs) in rat at 70 mg/kg, sc. The class given is ADME, organism-based, Plasma. The arrangement: time < 24 hr, dose 70 mg/kg, route subcutaneous. The conditions noted are these: in vivo.
Data set [6] is described as follows: Tmax in rat at 70 mg/kg, sc. The class given is ADME, organism-based. The arrangement: dose 70 mg/kg, route subcutaneous. The settings on record: in vivo.
Data set [7] is described as follows: Cmax in rat at 70 mg/kg, sc. The arrangement: dose 70 mg/kg, route subcutaneous. The settings on record: in vivo. The data set is classed as ADME, organism-based.

The structures appear in SMILES notation. Values after ≈ are worked out from the molar mass of the structure shown.

Regarding `CCCn1c(CN2C(=O)COc3c2cc(C)cc3[N+](=O)[O-])nnc1-c1ccc(Cl)cn1`, the solubility in data set [1] is 2 µg/mL (≈ 4.52 µM). Consider `CCCn1c(CN2C(=O)COc3c2cc(Cl)cc3[N+](=O)[O-])nnc1-c1ncccc1C`, for which the concentration in solution in data set [1] (solubility) was 80 µg/mL (≈ 181 µM). Compound `CCCn1c(CN2C(=O)COc3c(C)cc(C)cc32)nnc1-c1ccc(Cl)cn1` came in with a solubility in data set [1] of 1.1 µg/mL (≈ 2.67 µM). Regarding `O=C1COc2c(cc(Cl)cc2[N+](=O)[O-])N1Cc1nnc(-c2ccc(Cl)cn2)n1CCC(F)(F)F`, the solubility in data set [1] was 2.2 µg/mL (≈ 4.25 µM).

Turning to `O=C1COc2c(Cl)cc(Cl)cc2N1Cc1nnc(CCc2ccc(Cl)cc2)n1CCC(F)(F)F`, the solubility in data set [1] turned out to be 1.6 µg/mL (≈ 3 µM). With `CCCn1c(CN2C(=O)COc3c(C)cc(C)cc32)nnc1-c1ccccn1`, the Tmax in data set [2] turned out to be 8 h. The compound further gave a solubility in data set [1] of 64 µg/mL (≈ 170 µM). Moreover, the Cmax in data set [3] was found to be 1050 nM. This compound returned an AUC with Rattus norvegicus [4] of 16.2 µM·h. Regarding `CCCn1c(CN2C(=O)COc3c(C)cc(C)cc32)nnc1[C@@H]1CCc2ccccc2C1`, in data set [1], the solubility came to 23 µg/mL (≈ 53.4 µM).

On to `CCCn1c(CN2C(=O)COc3c(C)cc(C)cc32)nnc1[C@@H]1C[C@H]1c1ccccc1`, for which the solubility in data set [1] was found to be 19 µg/mL (≈ 45.6 µM).

On to `CCCn1c(CN2C(=O)COc3c2cc(Cl)cc3[N+](=O)[O-])nnc1-c1ccc(Cl)cn1`, for which the concentration in solution in data set [1] (solubility) came to 1 µg/mL (≈ 2.16 µM). For the compound `CCCn1c(CN2C(=O)COc3c(C)cc(C)cc32)nnc1C1Cc2ccccc2C1`, in the data set on Rattus norvegicus [5], the AUC came out at 61.6 µM·h. In addition, in data set [6], the Tmax was 24 h. Further, the solubility in data set [1] worked out at 35 µg/mL (≈ 84 µM). Further, the Cmax in data set [7] amounted to 3500 nM.

For the origin of these results see ChEMBL document CHEMBL1777714, “Optimization of triazoles as novel and potent nonphlorizin SGLT2 inhibitors” (Bioorg Med Chem Lett, 2011).
